A selection: hits, their analogues and other compounds. The true share with any hit is near 1.7%.
Myeloid diff MLP – induction of myeloid progenitor differentiation, primary screen, cell-based, flow cytometry, MLPCN library. calls only at 10 µM. 360,000 tested, 1% active. ER-HoxA9 myeloid progenitors, lysozyme-GFP differentiation;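 active means normalized GFP-positive differentiation at or above the plate's own cutoff, the solvent-only control mean plus 3 SD; inconclusive means no clear call, values can overlap the other calls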;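 further: cells exposed to compound for four days before flow analysis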
T cell modulator – modulators of CD8 T cell-vesicle binding, primary screen, mouse 2C CD8+ T cells, flow cytometry. 2C CD8+ T cell-vesicle binding; stronger effect = lower value. response (vesicle binding), % at 7 µM. 330,000 tested, 0.068% active;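 active means response, share of CD8 T cells binding vesicles, and their 90th percentile fluorescence all below set limits, cut at about 80% in these data, passing the limit was not always enough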;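 further: values below 100% mean blocked vesicle binding to the CD8+ T cells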
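Read-out – percent CD8+ FL2 mean versus row control · System – murine 2C transgenic CD8+ T lymphocytes · Times – 1.5 h cell–vesicle binding at 37 °C, then 20 min icy labelling · Control set – naked vesicles low, QL9 vesicles with vehicle high · Detection – cytometric PE anti-B7-1 and Alexa647 anti-CD8 signals after 1% paraformaldehyde fixation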
DSG3 Ab inh – inhibitors of pemphigus antibody binding to DSG3, primary screen, biochemical, bead-based, flow cytometry, scFv-GFP | binding (percent of control), % at 10 µM | DSG3-coupled beads, scFv-anti-DSG3-GFP binding; stronger effect = lower value | 310,000 tested, 0.48% active | Desmoglein-3 (Homo sapiens), P32926;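 active means binding more than 3 SD below its plate's average and above zero; inconclusive means below that plate limit but binding exactly zero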;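 further: hits lower antibody fragment binding to DSG3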
Target sequence (P32926 whole entry, looked up, the tested form may be a part): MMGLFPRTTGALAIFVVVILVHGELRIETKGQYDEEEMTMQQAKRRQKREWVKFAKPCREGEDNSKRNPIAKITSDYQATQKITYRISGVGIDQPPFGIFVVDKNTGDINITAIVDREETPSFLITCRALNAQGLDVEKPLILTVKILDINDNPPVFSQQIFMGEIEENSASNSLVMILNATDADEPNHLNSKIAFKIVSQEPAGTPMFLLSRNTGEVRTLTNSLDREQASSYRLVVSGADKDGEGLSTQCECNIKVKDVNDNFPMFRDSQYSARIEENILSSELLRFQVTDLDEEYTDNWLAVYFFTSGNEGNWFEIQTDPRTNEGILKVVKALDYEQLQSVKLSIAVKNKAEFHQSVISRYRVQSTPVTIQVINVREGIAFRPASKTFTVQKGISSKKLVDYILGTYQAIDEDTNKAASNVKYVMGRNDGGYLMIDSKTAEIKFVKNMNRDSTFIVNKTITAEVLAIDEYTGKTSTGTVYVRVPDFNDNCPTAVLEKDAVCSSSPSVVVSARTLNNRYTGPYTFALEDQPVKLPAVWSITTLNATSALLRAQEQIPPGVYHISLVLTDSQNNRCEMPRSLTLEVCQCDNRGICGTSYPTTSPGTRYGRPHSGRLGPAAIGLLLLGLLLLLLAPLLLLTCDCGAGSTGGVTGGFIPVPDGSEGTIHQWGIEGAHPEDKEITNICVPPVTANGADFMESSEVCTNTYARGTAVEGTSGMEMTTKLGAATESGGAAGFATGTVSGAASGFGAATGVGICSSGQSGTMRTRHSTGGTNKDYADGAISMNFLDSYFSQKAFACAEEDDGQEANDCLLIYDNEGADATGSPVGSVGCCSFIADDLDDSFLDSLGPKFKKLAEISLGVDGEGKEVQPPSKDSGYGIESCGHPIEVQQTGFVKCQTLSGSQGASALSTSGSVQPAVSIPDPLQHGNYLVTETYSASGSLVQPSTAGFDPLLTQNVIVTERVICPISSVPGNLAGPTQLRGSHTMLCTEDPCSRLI
Vif inh – HIV Vif self-association inhibitors, primary screen, imaging, HEK293T, single point. AID 602346, 2012. inhibition, % at 7.49 µM. 340,000 tested, 0.35% active. HEK293T cells, Vif self-association by quenched fluorescence, 24 h; in the data active means inhibition above about 50%, passing the limit was not always enough; inconclusive means no clear call, values can overlap the other calls; inactive means below about 31%
* = called active by the depositor; i = inactive; ? = inconclusive; nt = not tested or not shown; + = active, no number.

SMILES	Myeloid diff MLP	T cell modulator	DSG3 Ab inh	Vif inh
O=C(O)CN=C(Nc1cc(Cl)cc(Cl)c1)NC(c1ccccc1)c1ccccc1	i	nt	nt	nt
CCCn1c(SCC(=O)Nc2cccc(F)c2)nc(O)cc1=O	i	556.1	nt	1.6
COc1ccc(NC(=O)C2(C)Cc3c(-c4ccc5c(c4)OCO5)ccnc3O2)cn1 (stereo unspecified)	nt	nt	nt	9.3
O=C(NCc1ccc(F)cc1)C(c1ccccc1)c1ccccc1	i	109.9	106.1	1.5
CC1CCCN(C(=O)CSc2nnc(-c3cccnc3)n2C2CCCCC2)C1 (stereo unspecified)	i	343.8	61.0*	0.1
COc1ccc(S(=O)(=O)N2CCC(C(=O)Nc3ccc4c(c3)OCCO4)CC2)cc1OC	i	607.9	103.0	-3.2
O=C(CSc1ncccn1)Nc1ccc2c(c1)OCO2	i	235.1	90.2	13.6
COc1ccc(C(=O)Nc2ccc(S(=O)(=O)N(C)c3ccccc3)cc2)cc1	i	396.9	110.6	-22.3
O=[N+]([O-])c1cccc(C2CC(c3ccccc3)=NN2c2ccccc2)c1 (stereo unspecified)	i	267.1	98.0	-0.8
CCCNC(=O)COc1ccc2c(=O)c(Oc3ccccc3F)coc2c1	i	433.6	95.2	-17.0
COC(=O)N1CCCCC1c1cc(C(=O)NCc2ccc(F)cc2)no1 (stereo unspecified)	i	nt	nt	2.1
O=C(C[n+]1cc(Br)cc2ccccc21)c1ccccc1	i	159.9	144.5	54.8*
COc1ccc2oc(-c3ccc(C)c(NC(=O)c4ccc(N5CCOCC5)c([N+](=O)[O-])c4)c3)nc2c1	?	361.0	98.5	72.6*
CN1/C(=C/C=C(C#N)C#N)C=Cc2ccccc21	+	69.4	82.0	-4.3
O=C(CCC1CCCN(C(=O)c2cc(F)ccc2F)C1)N1CCN(c2ccccn2)CC1 (stereo unspecified)	i	nt	109.8	-2.1
CS(=O)(=O)n1c2ccccc2c(=O)n1-c1ccccc1CCl	i	nt	nt	1.7
COc1ccc(N2CC(NC(=O)N3CCN(C(=O)c4ccco4)CC3)CC2=O)cc1OC (stereo unspecified)	i	194.1	102.9	-4.1
COC(=O)[C@]1(C)N[C@H](CN(C)C(=O)Nc2ccc(OC)cc2)[C@@H]2C(=O)N(C)C(=O)[C@@H]21	i	i	79.8*	-1.3
Cc1cccc(NC(=O)CSc2nc(C)nc3c2c(=O)n(C)c(=O)n3C)c1	i	nt	100.8	-0.5
Cc1ccc[n+](C(C)C(=O)c2ccc(Cl)cc2)c1 (stereo unspecified)	+	283.6	123.1	-3.0
CCOC(=O)CSc1nc(N)c(C#N)c(-c2ccc(OC)cc2)c1C#N	i	731.0	68.1	11.3
CCOC(=O)N1CCN(C(=O)COC(=O)c2ccc(Cl)nc2)CC1	i	206.9	100.6	10.8
Oc1ccc(/C=N/Nc2ccnc3cc(Cl)ccc23)c(O)c1O	i	272.1	92.7*	2.3
CCCCn1nnnc1C1(C)CCC(=O)N1C1CC1 (stereo unspecified)	i	nt	nt	nt
CC1(c2ccccc2)NC(=O)N(CC(=O)NCC2CCCO2)C1=O (stereo unspecified)	i	778.7	97.9	-2.9
SMILES	Myeloid diff MLP	T cell modulator	DSG3 Ab inh	Vif inh
CC1CC(C)CN(S(=O)(=O)c2ccc(C(=O)N3CCCC3)cc2)C1 (stereo unspecified)	+	284.4	107.6	-2.1
N#CC1CC(c2ccc([N+](=O)[O-])cc2)=NN1c1ccc([N+](=O)[O-])cc1 (stereo unspecified)	+	233.5	88.8	89.0*
CCOC(=O)C1=C(CSc2nc(CC)c(C)cc2C#N)OC(N)=C(C#N)C1c1ccc(OC)cc1 (stereo unspecified)	+	670.5	nt	6.1
CC(C)N1CCc2c(sc(NC(=O)c3ccc(S(=O)(=O)N4CCc5ccccc54)cc3)c2C(N)=O)C1	+	312.1	168.0	i
CC(=O)Nc1cccc(NC(=O)c2cc(-c3cccnc3)nc3ccc(Cl)cc23)c1	i	i	87.5	-7.6
C#CCN(C[C@@H]1[C@@H](OC(=O)NCc2ccc(OC)c(OC)c2)[C@@H](OC(=O)NCc2ccc(OC)c(OC)c2)CN(C(=O)OC(C)C)N1C(=O)OC(C)C)S(=O)(=O)c1ccc(C)cc1	i	nt	nt	3.7
Cc1cc(NC(=O)c2ccc3sc([C@@H]4O[C@H](CO)[C@H](O)[C@H](O)[C@H]4O)nc3c2)no1	i	nt	nt	-0.9
O=c1c2c([N+](=O)[O-])cc([N+](=O)[O-])cc2sn1-c1ccc(Br)cc1	i	i	-121.2*	7.2
CCOc1ccc(OCc2cccc(C(=O)N/N=C/c3cccnc3)c2)cc1	i	146.6	84.8	4.3
O=C(NN(Cc1ccccc1)Cc1ccccc1)c1ccccc1	i	nt	114.9	-5.5
O=C(NCCc1ccc(Cl)cc1)c1cccc(S(=O)(=O)N2CCCC2)c1	i	nt	97.5	-1.3
CCNC(=S)N=Nc1c(O)[nH]c2ccc([N+](=O)[O-])cc12	i	982.4	39.8*	2.5
c1ccc(CNc2ncnc3c2cnn3Cc2ccccc2)cc1	+	200.9	95.8	3.9
Clc1cc2c(c(CSc3nc4ccccc4n4cccc34)c1)OCOC2	i	107.5	88.7	76.2*
Cc1nc(N2N=C(c3ccc(Cl)cc3)CC2c2ccco2)sc1C(=O)N(C)C (stereo unspecified)	+	731.5	97.9	6.0
CCCS(=O)(=O)c1nc(S(=O)(=O)c2ccc(C)cc2)c(N2CC(C)OC(C)C2)s1 (stereo unspecified)	i	372.1	99.4	-0.2
O=C(NCC1COCCO1)c1ccc2nc(Cc3cccc(Cl)c3)oc2c1 (stereo unspecified)	i	423.4	102.4	-4.1
Cc1ncc([N+](=O)[O-])n1CC(=O)N/N=C/c1ccc(F)cc1	+	604.9	134.7	3.6
O=[N+]([O-])c1cccc(Nc2c([N+](=O)[O-])ccc3nonc23)c1	+	89.7	88.9	-1.2
CCOc1ccc(NCc2cc3c(C(C)(C)C)nn(-c4ccccc4)c3[nH]c2=O)cc1	i	481.2	92.6	nt
CC1OC(c2ccccc2)OC2COC(c3ccccc3)OC12 (stereo unspecified)	i	nt	-6.5*	2.2
COc1ccccc1NC(=O)C1=C(C)N(c2ccccc2)C(=S)NC1c1cccc(C(F)(F)F)c1 (stereo unspecified)	i	i	101.8	-8.1
CC(=O)Nc1nonc1-c1nc2ccccc2n1C	i	200.7	102.4	79.7*
COc1ccc(NC(=O)c2cc(-c3cc(F)ccc3OCC3CCCO3)n[nH]2)cc1OC (stereo unspecified)	i	nt	nt	-6.0
COCCOC(=O)N1CCCCC1c1cc(C(=O)NCc2ccc(Cl)c(Cl)c2)no1 (stereo unspecified)	i	nt	nt	-2.5
CC(C)(C)c1ccc(S(=O)(=O)NCCc2ccncc2)cc1	i	627.0	nt	-5.5
CC(=O)N(Cc1ccc(F)cc1)C1=C(NCc2ccccc2)C(=O)c2ccccc2C1=O	+	nt	nt	-19.8
COC(=O)C1=C(C)N(Cc2ccccc2)C(=NCCc2cccnc2)N[C@H]1c1ccc(Br)cc1	+	720.7	111.8	nt
Cc1ccc(CN2CC(C(=O)N3CCN(S(=O)(=O)c4c(F)cccc4F)CC3)CC2=O)cc1 (stereo unspecified)	i	453.2	101.8	?

Screening data: PubChem BioAssay, several laboratories
